The full list was thinned out, with hits kept by preference.
HCT116 PTEN-null: growth suppression of PTEN-null HCT116, primary screen, cell-based, CellTiter-Glo; viability, % at 10 µM; 140,000 tested, 1.2% active; HCT116 PTEN-null viability, 60 h; stronger effect = lower value; AID 827, 2007;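 active = viability at or below a set limit, 4 SD under the median of all tested compounds, cut at about 3.7% in these data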;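 also: PTEN knockout HCT116 line with beta catenin targeted HCT116 as companion control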
H69AR growth 86K: proliferation blockers of H69AR lung cancer cells, primary screen, cell-based, human, 86K library | AID 598, 2007 | viability, % at 10 µM | 85,000 tested, 6% active | H69AR lung tumor viability, ATP luminescence, 72 h; stronger effect = lower value;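 active = viability at or below 40%; inactive = viability above 40%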;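 also: multidrug resistant small cell line overexpressing MRP-1 efflux transporter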
bCat KO growth: primary screen for growth suppressors in beta-catenin knockout HCT116 cells (colon tumor, human) | HCT116 beta-catenin knockout viability, CellTiter-Glo, 60 h; stronger effect = lower value | 140,000 tested, 1.5% active | AID 818, 2007 | viability, % at 10 µM;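 active = viability at or under a set limit, the compound median less 4 SD, cut at about 6% in these data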
HUVEC inhibit: inhibitors of HUVEC proliferation, primary screen, cell-based, 384-well | CellTiter-Glo luminescence, 72 h; stronger effect = lower value | viability, % at 10 µM (by protocol) | 86,000 tested, 1.1% active;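 active = viability at or below 30%; inactive = viability above 30%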
Lung fibro prol: antiproliferative effect on LL 47 fibroblasts – human, LL 47 cells, CellTiter-Glo luminescence, primary screen. LL 47 human lung fibroblast viability, ATP luminescence; stronger effect = lower value. viability, % at 10 µM. 85,000 tested, 1.1% active. AID 719, 2007;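 active = viability at or below 50% in the single dose screen; inactive = viability above 50%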;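 also: compound exposure lasted 72 h before the ATP readout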
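Material: human lung fibroblast line LL 47, low passage; Evaluation: viability percentage against median untreated-cell control; Buffer or medium: 15% FBS in IMEM; Incubation: 72 h compound exposure at 37 °C after overnight plating; Dosing: 0.1% DMSO in all compound wells; Measured by: CellTiter-Glo luminescence.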
Of the large screens only hits and unclear results are named; the others gave an inactive call.

O=C(/C=C/c1cccc(C(F)(F)F)c1)Nc1cccc(C(F)(F)F)c1	HCT116 PTEN-null 2.3, bCat KO growth 3.8 (no result: H69AR growth 86K, HUVEC inhibit, Lung fibro prol)
CC1(C)OC(=O)C(=NNc2ccc(Br)cc2)C(=O)O1	none (no result: H69AR growth 86K, HUVEC inhibit, Lung fibro prol)
CC(=O)c1cccc(NC(=S)NC(=O)CC(C)C)c1	none (no result: H69AR growth 86K, HUVEC inhibit, Lung fibro prol)
Cc1ccc(S(=O)(=O)N2CCN(C(=O)CSc3ncc(C(F)(F)F)cc3Cl)CC2)cc1	H69AR growth 86K 6.2
O=C(Nc1nc(-c2ccccc2)cs1)c1ccc2c(c1)S(=O)(=O)c1ccccc1C2=O	HCT116 PTEN-null 2.5, bCat KO growth 4.0 (no result: H69AR growth 86K, HUVEC inhibit, Lung fibro prol)
Cc1ccc2oc(-c3cccc(NC(=O)c4cc(-n5cnnc5)ccc4Cl)c3)nc2c1	H69AR growth 86K 11
CCNc1ccc(Br)cc(C(=O)/C=C/c2ccc(Cl)cc2)c1=O	none (no result: H69AR growth 86K, HUVEC inhibit, Lung fibro prol)
O=C(NCc1ccccc1)C(=O)NCC1COc2ccccc2O1 (stereo not given)	H69AR growth 86K 29
O=c1oc2c(O)c(O)cc3c(=O)oc4c(O)c(O)cc1c4c23	H69AR growth 86K 16
Cc1ccc2nc(N/N=C\c3ccc([N+](=O)[O-])o3)nc(-c3ccccc3)c2c1	HCT116 PTEN-null 3.0, H69AR growth 86K 13, bCat KO growth 2.1
CCOc1ccc(NCc2nnc(SCC(=O)Nc3nc(-c4ccccc4)cs3)n2-c2ccccc2)cc1	HCT116 PTEN-null 1.0, bCat KO growth 1.3 (no result: H69AR growth 86K, HUVEC inhibit, Lung fibro prol)
Cc1cc(Nc2nc3ccccc3nc2Cl)n(-c2ccc([N+](=O)[O-])cc2)n1	H69AR growth 86K 21.4
OC1CCN(c2c3c(nc4cc(-c5cccc(F)c5)nn24)CCCC3)CC1	none
CCN1CCN(c2cc(C(C)(C)C)nc3c(-c4ccccc4)c(C)nn23)CC1	H69AR growth 86K 38, HUVEC inhibit 3.2, Lung fibro prol 9.8
CC1(C)CCCN(C(=O)c2coc(=O)c(Br)c2)C1	H69AR growth 86K 7.0
COc1cc(/C=C/C(=O)CC(=O)/C=C/c2ccc(O)c(OC)c2)ccc1O	H69AR growth 86K 4.3, HUVEC inhibit 22, Lung fibro prol 21
OC(COCc1ccc(Cl)cc1)CN1CCN(CC(O)COCc2ccc(Cl)cc2)CC1 (stereo not given)	bCat KO growth 5.5
Cc1ccc2sc(NNC(=O)c3cc(-c4cccs4)nc4ccccc34)nc2c1C	bCat KO growth 4.8 (no result: H69AR growth 86K, HUVEC inhibit, Lung fibro prol)
Nc1c(C(=O)NCc2ccco2)c2nc3ccccc3nc2n1CCc1ccccc1F	H69AR growth 86K 27
C=CCNC(=S)NNC(=O)C(CCCC)CC(C)(C)O (stereo not given)	none
CCOC(=O)C1C(=O)C=C(c2ccc([N+](=O)[O-])cc2)CC1c1ccccc1 (stereo not given)	none (no result: H69AR growth 86K, HUVEC inhibit, Lung fibro prol)
COC(=O)Cn1c(=NC(=O)c2ccc(Cl)s2)sc2cc(F)ccc21	none (no result: H69AR growth 86K, HUVEC inhibit, Lung fibro prol)
O=C(CC(SCCO)c1ccc2c(c1)OCO2)c1ccco1 (stereo not given)	H69AR growth 86K 16
CN(Cc1ccccc1)S(=O)(=O)c1ccc(NS(=O)(=O)Cc2ccccc2)cc1	none
O=C(CN1CCCN(S(=O)(=O)c2ccc(Br)cc2)CC1)Nc1ccc2cn[nH]c2c1	H69AR growth 86K 2.1 (no result: HCT116 PTEN-null, bCat KO growth)
COc1ccc(C2NC(=O)NC3=C2CCc2ccccc23)cc1 (stereo not given)	H69AR growth 86K 24
COCCOC(=O)c1c(C)oc2ccc(OC(=O)c3ccc4c(c3)OCO4)cc12	none (no result: H69AR growth 86K)
COc1ccc(C2C(C(=O)O)CCC(=O)N2c2ccc(OC)cc2)cc1 (stereo not given)	none
CCOC(=O)C1C(=O)C=C(c2ccc(Br)cc2)CC1c1ccco1 (stereo not given)	H69AR growth 86K 27.6
COc1cc(NC(=O)c2cccs2)c(OC)cc1NC(=O)CCn1nnc2ccccc21	none
Cc1ccc(Nc2nc3ccccc3nc2-n2nc(C)cc2C)cc1	none
Cc1ccc(C2=NN(CC(=O)NCc3ccccn3)C(=O)CC2)cc1	none (no result: H69AR growth 86K, HUVEC inhibit, Lung fibro prol)
CCOC(=O)CCS(=O)(=O)c1nc(-c2ccccc2)cc(C(F)(F)F)n1	H69AR growth 86K 0.8, HUVEC inhibit 28.4, Lung fibro prol 3.0
COc1ccc(CCSc2nnc(C3CCCCC3)n2N)cc1	none
Cc1ccc(NC(=O)CN(C)C(=O)COc2c(Cl)cc(Cl)c3ccc(C)nc23)cc1	none (no result: H69AR growth 86K, HUVEC inhibit, Lung fibro prol)
COc1ccc(NC(=O)CSc2ncnc3c2sc2ccccc23)c(OC)c1	HCT116 PTEN-null 2.2, bCat KO growth 2.2 (no result: H69AR growth 86K, HUVEC inhibit, Lung fibro prol)
COc1cccc(C(=O)Nc2ccc3nc(N4CCOCC4)cc(C)c3c2)c1	none
O=S(=O)(c1ccccc1)N(CC(O)Cn1c2ccccc2c2ccccc21)c1ccccc1 (stereo not given)	none (no result: H69AR growth 86K, HUVEC inhibit, Lung fibro prol)
O=C(NCc1ccc(Cl)cc1)c1noc2c1CCCCC2	none
COc1ccc(CN(C)C2CCCCC2)cc1	none
CCOC(=O)CNC(=O)CSc1nc2cccnc2n1Cc1ccccc1	none
N/C(Cc1ccc([N+](=O)[O-])cc1)=N\OC(=O)C(c1ccccc1)c1ccccc1	none (no result: H69AR growth 86K, HUVEC inhibit, Lung fibro prol)
Cc1ccc(S(=O)(=O)N2CCCC2C(=O)Oc2ccccc2)cc1 (stereo not given)	none
CCOC(=O)Cc1csc(NC(=O)CCNS(=O)(=O)c2ccc3c(c2)CCC(=O)N3)n1	none
Cc1ccc(CC2CC(=O)N(c3ccc(Cl)cn3)C2=O)cc1 (stereo not given)	none
Cc1ccc(Nc2cc(C)nc3nnnn23)cc1	none
CC(=O)Nc1ccc(S(=O)(=O)NC2=C(N3CCN(c4ccc(F)cc4)CC3)C(=O)c3ccccc3C2=O)cc1	HCT116 PTEN-null 2.1, bCat KO growth 2.0, HUVEC inhibit 4.8
Cc1cccc(N2CCN(C(=O)c3ccc(CS(=O)(=O)c4ccccc4C)o3)CC2C)c1 (stereo not given)	H69AR growth 86K 25
CCOC(=O)c1ccccc1OCc1cc(/C=N/n2cnnc2)ccc1OC	H69AR growth 86K 35
Cc1ccc(NC(=O)c2cc(-n3cnnc3)ccc2Cl)cc1	none
COC(=O)C1=C(C)NC(C)=C(C(=O)OC)C1c1cc2ccc(C)cc2[nH]c1=O	H69AR growth 86K 20.4
O=C(NC(CSCc1ccccc1)C(=O)N/N=C/c1ccc(O)cc1O)c1ccc([N+](=O)[O-])cc1 (stereo not given)	HCT116 PTEN-null 3.0, H69AR growth 86K 30, bCat KO growth 2.9, HUVEC inhibit 7.6, Lung fibro prol 25
N#Cc1ccccc1/C=N/Nc1nc(-c2ccccc2)c2cc(Br)ccc2n1	bCat KO growth 2.1 (no result: H69AR growth 86K, HUVEC inhibit, Lung fibro prol)
CCn1cc(C(=O)NCc2ccccn2)c(=O)c2cc(F)c(N3CCN(C)CC3)cc21	none
CC1=C(C(=O)OCc2ccc3c(c2)OCO3)C(c2ccccc2)NC(=O)N1 (stereo not given)	H69AR growth 86K 23, HUVEC inhibit 26
O=C(Nc1cccc(S(=O)(=O)N2CCCCC2)c1)c1ccc2ccccc2n1	none (no result: H69AR growth 86K, HUVEC inhibit, Lung fibro prol)
CCOC(=O)c1cnn(-c2nc3sc4c(c3c(=O)[nH]2)CCCC4)c1N	H69AR growth 86K 30, Lung fibro prol 45 (no result: HCT116 PTEN-null, bCat KO growth)
O=S(=O)(NC1CC2CCC1C2)c1ccc(Br)s1 (stereo not given)	none
COc1ccc2nc(NC(=O)CSc3nc4ccccc4o3)sc2c1	H69AR growth 86K 7.1

Bioassay records (PubChem BioAssay)
